Screening data deposited in PubChem by several laboratories.
The list is not random: actives were taken first. Their share in the collection is about 3%.
CR mimetic SO – lowers age-related superoxide in aged yeast cells. S. cerevisiae aged cells, superoxide DHE fluorescence; active compounds read low. superoxide response (% of plate mean), % at 10 µM. actives 0.18% (n = 330,000);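 active = superoxide response under a set limit, about three screen SD below normal, cut at about 65% in these data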;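 also: yeast aged for seven days with compound at 30 °C before DHE staining; 100% = average MFI of all compound-treated wells on the plate with controls excluded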
HIF act – HIF pathway transcriptional activation | actives 0.32% (n = 300,000) | activation, % at 7.5 µM (by protocol) | U2OS HRE-luciferase reporter, luminescence; normalized: DMSO 0%, desferrioxamine 100% | AID 1910;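 active = mean activation of at least 10% of the iron chelator positive control signal, with at least half of replicates also reaching 10%; inconclusive = mean and replicate majority disagree about reaching 10%; inactive = mean and most replicates under 10%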
T cruzi inh – blocks replication of Trypanosoma cruzi; AID 1885; actives 1.4% (n = 300,000); inhibition, % (concentration not given with the values); T. cruzi beta-gal in NIH3T3, luminescence, 90 h;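 active = mean inhibition across valid replicates above about 55%, limit read from the data; inconclusive = mean below that limit but half or more replicates reach it; inactive = mean below it, under half of replicates reach it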;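 also: signal also drops with host cell toxicity which is not excluded here; 0% = plate median of DMSO wells and 100% = zero luminescence signal; higher percent means less beta-gal luminescence so fewer parasites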
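compound dosing = single 50 nL compound addition per well in DMSO | material = NIH/3T3 host cells with β-galactosidase reporter T. cruzi | input = 5,000 host fibroblasts per well | timing = ≥90 h infection period, 3 h prior cell attachment | read-out basis = percent inhibition of parasite-derived β-gal signal | detection = GalScreen β-gal luminescence, detergent lysis, 60 min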
AI-2 QS modul – modulates the Vibrio harveyi AI-2 quorum sensing system. Vibrio harveyi JMH597 AI-2 luminescence/OD600 ratio, 9 h; active compounds read low; strain lacks LuxN and CqsS sensors; 0 = neutral-control median. activity change, % at 7.5 µM. actives 0.4% (n = 300,000); in the data active = activity change below about -75%, passing the limit was not always enough; inconclusive = no clear call, values can overlap the other calls;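 also: luminescence divided by OD600 gain over 9 h not by final OD600 alone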
V-ATPase pH – alters yeast V-ATPase proton transport; AID 504577; actives 0.37% (n = 350,000); response, % at 10 µM; S. cerevisiae, pHLuorin cytosolic pH fluorescence; in the data active = response mostly above about 7.3%, no sharp cut-off; inactive = mostly below about 5.4%; also: actives read high
CendR NRP1 mod – NRP-1/CendR interaction modulation | O14786 | FAM-RPARPAR peptide binding to NRP-1, fluorescence polarization | inhibition, % at 25 µM | actives 0.85% (n = 360,000) | AID 602438;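 active = inhibition or corrected inhibition above about 18%, plus a signal ratio from 0.5 to 1.5, limit read from the data, passing the limit was not always enough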
Target sequence (O14786 whole entry, looked up): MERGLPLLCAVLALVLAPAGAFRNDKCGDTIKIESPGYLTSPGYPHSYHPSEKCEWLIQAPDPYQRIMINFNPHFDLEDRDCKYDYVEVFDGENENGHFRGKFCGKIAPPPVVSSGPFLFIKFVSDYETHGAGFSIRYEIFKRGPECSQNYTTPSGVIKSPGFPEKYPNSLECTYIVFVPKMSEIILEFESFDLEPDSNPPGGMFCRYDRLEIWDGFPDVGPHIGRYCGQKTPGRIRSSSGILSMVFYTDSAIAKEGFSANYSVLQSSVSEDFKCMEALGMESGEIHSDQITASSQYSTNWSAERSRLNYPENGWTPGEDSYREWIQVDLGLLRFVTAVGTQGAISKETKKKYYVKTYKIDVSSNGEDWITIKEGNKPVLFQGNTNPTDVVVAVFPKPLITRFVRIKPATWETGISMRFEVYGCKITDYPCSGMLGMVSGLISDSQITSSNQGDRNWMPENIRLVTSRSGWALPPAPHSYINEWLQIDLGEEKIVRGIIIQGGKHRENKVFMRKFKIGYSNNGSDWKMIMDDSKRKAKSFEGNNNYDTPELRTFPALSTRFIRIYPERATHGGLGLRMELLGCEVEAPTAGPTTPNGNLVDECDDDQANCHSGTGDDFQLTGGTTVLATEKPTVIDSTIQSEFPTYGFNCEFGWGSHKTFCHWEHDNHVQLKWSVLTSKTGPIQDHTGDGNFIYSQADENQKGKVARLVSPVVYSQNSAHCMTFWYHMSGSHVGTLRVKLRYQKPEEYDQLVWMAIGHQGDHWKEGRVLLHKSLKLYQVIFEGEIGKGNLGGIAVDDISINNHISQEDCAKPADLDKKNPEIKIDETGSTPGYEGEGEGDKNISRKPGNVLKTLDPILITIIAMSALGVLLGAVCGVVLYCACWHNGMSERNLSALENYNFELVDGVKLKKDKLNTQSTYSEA
V-ATPase pH SP – yeast V-ATPase proton transport regulation; shares compounds with V-ATPase pH; S. cerevisiae pHLuorin cytosolic pH; response, % at 10 µM; actives 2% (n = 980); AID 602197; in the data active = response above about 24%;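 also: plate controls were vehicle wells for no effect and positive control wells for full effect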
Starred values were filed as active, the others as inactive; ? = inconclusive; . = not tested or not shown.

SMILES	CR mimetic SO	HIF act	T cruzi inh	AI-2 QS modul	V-ATPase pH	CendR NRP1 mod	V-ATPase pH SP
Cc1nn(-c2ccc(Cl)cc2)c(=O)c2c(C)noc12	81.5	-0.6	-4.6	32.7	-0.8	1.1	-2.1
CCOC(=O)c1c(C)c(-c2ccccc2)n(CC(=O)NCCCN(CC)CC)c1C	94.0	-0.2	-16.3	27.8	14.8*	-2.6	0.0
COc1ccc(OCc2nn3c(-c4ccccn4)nnc3s2)cc1	123.4	-1.3	-2.0	7.8	9.5*	2.8	1.7
CCCN1Cc2cccc(C(=O)Nc3ccc(C)cc3)c2C1=O	105.7	-0.4	22.4	20.2	0.3	-0.5	.
CC(Oc1ccccc1)C(=O)NC1=NCCS1 (centres undefined)	84.3	3.6	-12.9	18.9	7.3*	33.0*	-2.3
O=[N+]([O-])c1c(NCc2ccccc2)cc(N2CCc3ccccc3C2)c2nonc12	89.7	-0.6	6.8	22.7	5.8*	-23.1	2.1
COc1ccc2c(c1)C(c1ccc(C)o1)=NNC(c1cccnc1)=N2	104.1	-0.3	2.1	13.8	8.6*	2.0	6.0
CC(O)(CS(=O)(=O)Cc1ccccc1)c1ccccc1Cl (centres undefined)	81.5	-14.2	-5.3	12.9	6.9*	4.5	-4.5
O=C(Cc1ccc([N+](=O)[O-])cc1)Nc1cccc(C(=O)N2CCOCC2)c1	102.6	.	.	.	-5.0	11.9	.
O=C(CN1CCCC1)Nc1cc(C(F)(F)F)ccc1Cl	95.5	0.5	-5.4	25.4	-0.3	-7.7	.
COc1ccc(-c2cc(C(=O)NCCCN3CCCC3=O)c3ccccc3n2)cc1	82.1	0.6	-3.5	27.1	12.0*	-5.8	2.9
CCOC(=O)c1ccc(CNC(=O)CSc2nnnn2-c2ccc(Cl)cc2)o1	105.8	-5.6	6.7	1.8	-1.6	4.6	.
COc1ccc(-n2ccn(CC(=O)Nc3ccc(OC)cc3OC)c(=O)c2=O)cc1	110.0	1.0	-22.3	24.6	9.4*	6.8	3.4
Cc1ccc(/C=C(\C#N)c2nc3ccccc3[nH]2)s1	94.8	1.4	7.2	18.0	-3.1	-37.3	.
O=C(CSC1=NS(=O)(=O)c2ccccc21)Nc1ccccc1	68.5	0.3	-39.3	51.9	1.6	-32.2	.
CC(=O)c1ccc(NC(=O)CN2CCC(NC(=O)c3ccccc3C)CC2)cc1	.	.	.	.	8.2*	-6.4	-0.7
CC(=O)N1c2ccc(S(=O)(=O)N(C)CC(=O)N3CCCC3)cc2CC1C (centres undefined)	93.2	0.2	-13.4	6.0	-0.9	-1.9	.
CC(C)Sc1nnc(Cn2c(=O)sc3ccccc32)n1-c1ccccc1	96.3	0.1	12.6	23.0	0.1	1.4	.
CCn1c(-c2nn(C)c(C)c2Cl)n[nH]c1=S	125.5	-0.4	-7.6	6.4	-0.4	4.2	.
Cc1ccc(Cl)cc1N1CCN(C(=O)CNC(=O)c2ccc(Br)o2)CC1	114.0	.	.	.	8.1*	0.9	5.9
O=c1c2cccc3c2c(nn1CN1CCOCC1)-c1ccccc1-3	121.7	0.2	1.1	7.0	0.6	-1.1	.
COc1ccc(Cl)cc1S(=O)(=O)N1CCCC(C(=O)N2CCOCC2)C1 (centres undefined)	93.6	-0.9	12.7	25.4	9.5*	1.7	2.7
CC1=C(C(=O)NC(C)CCc2ccccc2)C2(CCC(C)CC2)OC1=O (centres undefined)	83.5	-0.6	-18.6	3.8	-0.4	1.7	.
O=C(/C=C/c1cccc([N+](=O)[O-])c1)N1CCN(C(=O)c2ccco2)CC1	103.7	-8.1	0.0	6.6	0.1	0.5	.
CN(C)S(=O)(=O)c1cccc(NC(=S)N/N=C/c2cccc(O)c2)c1	87.2	-0.1	-6.2	16.8	11.3	3.7	.
SMILES	CR mimetic SO	HIF act	T cruzi inh	AI-2 QS modul	V-ATPase pH	CendR NRP1 mod	V-ATPase pH SP
O=C(CCCC(=O)c1ccc(F)cc1)c1ccc(F)cc1	84.0	-2.1	-5.0	-57.9	7.6	1.6	1.1
Cc1ccccc1NC(=O)CSc1nnc2ccc(-c3cccnc3)nn12	104.2	-0.6	-5.9	33.7	10.4*	-4.7	4.9
Cn1c(SCC(=O)NC2(C#N)CCCCC2)nnc1-c1cccnc1	83.8	-0.5	-17.9	20.2	9.3*	15.1	0.7
COc1cccc(/C(N)=N/OC(=O)Cc2ccccc2[N+](=O)[O-])c1	83.6	3.0	0.7	16.4	13.8*	-1.7	-0.2
Cc1cc(C)c(NC(=O)CSc2nc3ccc(N4C(=O)c5ccccc5C4=O)cc3s2)c(C)c1	115.5	1.0	-12.9	13.1	9.0*	-9.0	-47.2
CCOc1ccc(N/C=C\C(=O)c2ccc3c(c2)OCO3)cc1	105.0	1.0	-1.5	3.6	5.9	1.0	.
O=C(CC(=O)c1ccccc1)Nc1ccccc1	97.0	2.6	2.2	17.9	-0.4	1.2	.
c1cncc(-c2nnc(SCc3nc4ccccc4[nH]3)o2)c1	101.2	-0.7	-5.5	14.7	-1.7	-0.8	.
CN1CCN(C(=O)c2ccc3c(c2)NC(=O)C(C)(C)O3)CC1	102.6	-0.1	-6.8	14.0	-5.8	-2.5	.
O=C(Nc1ccn(CCCNCc2ccccn2)c(=O)n1)OCc1ccccc1	.	.	.	.	3.3	5.6	.
CCn1cc(Br)c(C(=O)Nc2nccs2)n1	86.1	0.8	-15.8	14.5	10.0*	0.7	0.4
Cc1ccc(NC(=O)c2ccc3c(c2)OCO3)cc1Cl	98.7	1.8	-18.4	.	1.4	4.3	.
O=C(Nc1cccc(Cl)c1Cl)c1ccccc1OCC(=O)N1CCOCC1	99.7	-0.5	28.0	18.7	11.2*	-1.9	-4.5
COc1ccc(C)cc1S(=O)(=O)N1CCCCCC1	104.2	-0.1	-14.1	-0.8	-2.2	2.9	.
O=C(Cc1ccc(Cl)cc1)N/N=C/c1c(Cl)cccc1Cl	93.1	-0.2	29.8	13.1	2.0	-0.4	.
N#Cc1c(-c2ccccc2)c(C#N)c2nc3ccccc3n2c1N	112.7	0.6	0.2	8.2	9.1*	-16.2	-29.1
Fc1ccc(NC(=S)NC2CCN(Cc3ccccc3)CC2)cc1	114.5	.	.	-14.6	-0.1	9.6	.
CCN(Cc1ccccc1)Cc1ccc(OCc2ccccc2)c(OC)c1	102.9	0.9	32.2	18.2	1.7	7.3	.
CCOC(=O)N1CCN(C(=O)C2CCN(S(=O)(=O)c3ccc(Cl)cc3)CC2)CC1	91.8	0.7	1.5	14.1	2.6	-2.0	.
Cc1cnc(C(=O)OCC(=O)Nc2ccc3c(c2)OCCO3)cn1	100.1	.	.	.	0.8	2.2	.
CCOC(=O)Cc1cc(=O)n2[nH]c(C)c(-c3ccccc3OC)c2n1	108.6	-0.3	6.6	9.3	19.4*	5.4	-0.5
